Results on 38 variants are retold here after the RNAGym collection of RNA variant scans (doi:10.1126/science.aae0568).

First the molecules themselves.
B1: tRNA (parent)
chain: GUUCCGUUGGCGUAAUGGUAACGCGUCUCCCUCCUAAGGAGAAGACUGCGGGUUCGAGUCCCGUACGGAACG

Fewer inactive variants are shown than the library holds.

In the data set the parent is B1. In words: yeast fitness relative to wild type (ratio to wild type); higher = fitter; tRNA-Arg(CCU), competitive growth, 37 C, YPD. Summed up:
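Genotype frequency changes were the basis for Darwinian fitness relative to wild type. The frequencies came from 100-nucleotide paired-end sequencing of gene amplicons from the start population and each end population of pooled yeast strains with tRNA-Arg(CCU) gene variants at the native locus. Competition ran in YPD at 37°C for 24 hours in six replicates, genotypes needed ≥ 100 starting reads, and estimates < 0.5 were set to 0.5.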
GUUCCGUUGGCGUAAUGGUAACGCGUCUCCCCCCUAAGGAGAAGACUGCGGGUUCAAGUCCCGUACGGAACG [U32C G56A]: the yeast fitness amounted to 1.07. As to GUUCCGUUGGCGUAAUGGUAACGCGUCUCCCCCCUACGCAGAAGACUGCGGGUUCGAGUCCCGUACGGAACG [U32C A37C G39C], the yeast fitness is ≤ 0.5. In the case of GUUCCGUUGGCGUAAUGGUAACGCGUCUCCCACCUAAGAAGAAGACUGCGGGUACGAGUCCCGUACGGAACG [U32A G39A U54A], the yeast fitness was ≤ 0.5. As for GUUCCGUUGGCGUAAUGGUAACGCGUCUCCCACCUUAGGAGAAGACUGCGGGUUCGAGUCCUGUACGGAACG [U32A A36U C62U], the yeast fitness was ≤ 0.5. To GUUCCGUUGGCGUAAUGGUAACGCGUCUCCCACCUAAGGAGAAGACUGCGGGUUCGAGUCCCCUACGGAACG [U32A G63C] belongs 0.626; to GUUCCGUUGGCGUAAUGGUAACGCGUCUCCCACCUAAGGAGAAGACUGCGGGUUCGAGUCCCAUACGGAACG [U32A G63A], 0.748; to GUUCCGUUGGCGUAAUGGUAACGCGUCUCCCCCCUAAGCAGAAGACUGCGGGUUCGAGUCCCGUACGGAACG [U32C G39C], 0.765. GUUCCGUUGGCGUAAUGGUAACGCGUCUCCCCGCUAAGGAGAAGACUGCGGGUUCGAGUCCCGUACCGAACG [U32C C33G G67C]: the yeast fitness is ≤ 0.5. The value for GUUCCGUUGGCGUAAUGGUAACGCGUCUCCCGCCUAUGGAGAAGACUGCGGGUUCGAGUCCCGCACGGAACG [U32G A37U U64C] was ≤ 0.5. To GUUCCGUUGGCGUAAUGGUAACGCGUCUCCCCCCUAAGGAGAGGACUGCGGGUUCGAGUCCCGUAUGGAACG [U32C A43G C66U] belongs 0.758; to GUUCCGUUGGCGUAAUGGUAACGCGUCUCCCCCCUAAGGAGAAGACUACGGGGUCGAGUCCCGUACGGAACG [U32C G48A U53G], ≤ 0.5. On to GUUCCGUUGGCGUAAUGGUAACGCGUCUCCCACCUAAGGAGAAGACUGCGGGUUCGACUCCCGUAAGGAACG [U32A G58C C66A], for which the yeast fitness is ≤ 0.5. Turning to GUUCCGUUGGCGUAAUGGUAACGCGUCUCCCCCCUAACGAGAAGACUGCGGGUUCGAGUCCCGUACGCCACG [U32C G38C G68C A69C], the yeast fitness is 0.589.

Consider GUUCCGUUGGCGUAAUGGUAACGCGUCUCCCCCGUAAGGAGAAGACUGCGGGUUCGAGUCCCGUUCGGAGCG [U32C C34G A65U A70G], for which the yeast fitness was ≤ 0.5. Consider GUUCCGUUGGCGUAAUGGUAACGCGUCUCCCCCCUAAGGAGAAGACUCCGGGUUCAAGUCCCGUACGGAACG [U32C G48C G56A], for which the yeast fitness was ≤ 0.5.

Consider GUUCCGUUGGCGUAAUGGUAACGCGUCUCCCACCUAAGGAGAAGACUGCGGGUUAGAGUCUCGUACGGAACG [U32A C55A C61U], for which the yeast fitness turned out to be 0.536. On to GUUCCGUUGGCGUAAUGGUAACGCGUCUCCCACCUAGGGAGAAGACUACGGGUUCGAGCCCCGUACGGAACG [U32A A37G G48A U59C], for which the yeast fitness is 0.541. For the variant GUUCCGUUGGCGUAAUGGUAACGCGUCUCCCCCCUAAGGAGAAGUCUGCGGGUUCGAGUCCCGUAAGGAACG [U32C A45U C66A], the yeast fitness is ≤ 0.5. To GUUCCGUUGGCGUAAUGGUAACGCGUCUCCCCCCUCAGGAGAAGACUGCGGGUUCGAGUCCCGUACGGAACG [U32C A36C] belongs 0.756; to GUUCCGUUGGCGUAAUGGUAACGCGUCUCCCCCCUACAGAGAAGACUGCGGGUUCGAGUCCCAUACGGAACG [U32C A37C G38A G63A], 0.533. GUUCCGUUGGCGUAAUGGUAACGCGUCUCCCCCCUAAGGGAAAGACUGCGGGUUCGAGUCCCGUACGGAACG [U32C A40G G41A]: the yeast fitness was ≤ 0.5. The value for GUUCCGUUGGCGUAAUGGUAACGCGUCUCCCCCCUAACGAGAAGACUGCGGGUUCGAGUCCCGUACGGUACG [U32C G38C A69U] was 0.531. The value for GUUCCGUUGGCGUAAUGGUAACGCGUCUCCCCCCUAUGGAGAAGACUGGGGGUUCGAGUCCCGUACGGAUCG [U32C A37U C49G A70U] was 0.664; that for GUUCCGUUGGCGUAAUGGUAACGCGUCUCCCCUCUAAGGAGAAGACUGCGGGUUCGAGUCCCGUACGGAACG [U32C C33U] was 0.659; that for GUUCCGUUGGCGUAAUGGUAACGCGUCUCCCACCUUAGGAGAAGACUGCGGGUUCGAGUCCCGUACGGAGCG [U32A A36U A70G] was ≤ 0.5. As to GUUCCGUUGGCGUAAUGGUAACGCGUCUCCCCCCUAAAGAGAAGACUGCGGGUUCGAGUCCCGUACGGAACG [U32C G38A], the yeast fitness came to 0.962.

In the case of GUUCCGUUGGCGUAAUGGUAACGCGUCUCCCCCCCAAGGAGAAGACUGUGGGUUCGAGUCCCGUACGGAACG [U32C U35C C49U], the yeast fitness came to 0.659. With GUUCCGUUGGCGUAAUGGUAACGCGUCUCCCACCUAAGGAGAAGACUGCGGGUUCGUGUCCCGUACGGAACG [U32A A57U], the yeast fitness was determined as 0.558. Turning to GUUCCGUUGGCGUAAUGGUAACGCGUCUCCUUCCUAAGGAGAAGACUGCGGGAUCGAGUCCCGUACGAAACG [C31U U53A G68A], the yeast fitness came out at 0.515.

For GUUCCGUUGGCGUAAUGGUAACGCGUCUCCCAUCUAAGGAGAAGACUGCGGGUUCGAGUCCCGUACGGAACG [U32A C33U], the yeast fitness amounted to 0.597. For GUUCCGUUGGCGUAAUGGUAACGCGUCUCCCACCUAAGGAGAAGACUGCGGGUUCGAGUCCCGUACGCAACG [U32A G68C], the yeast fitness is 0.721. On to GUUCCGUUGGCGUAAUGGUAACGCGUCUCCCCCCUAAGGAGAAGACUGCGAGUUCGAGUCCCGUACGGAACG [U32C G51A], for which the yeast fitness came out at 0.851.

Take GUUCCGUUGGCGUAAUGGUAACGCGUCUCCCCCCUAAGGAGCAGAUUGCGGGUUCGAGUCCCGUACGGAACG [U32C A42C C46U]: the yeast fitness is 0.63.

Consider GUUCCGUUGGCGUAAUGGUAACGCGUCUCCCACCUAAGGAGAAGACUGCGGGUUCGAGUCCCGUAAGGAACG [U32A C66A], for which the yeast fitness came to 0.614. As for GUUCCGUUGGCGUAAUGGUAACGCGUCUCCCACCUUAGGAGAACGCUGCGGGUUCGAGUCCCGUACGGAACG [U32A A36U G44C A45G], the yeast fitness came out at 0.516.

As to GUUCCGUUGGCGUAAUGGUAACGCGUCUCCCCACUAAGGAGAAGACUGCGCGUUCGAGUCCCGUACGAAACG [U32C C33A G51C G68A], the yeast fitness was ≤ 0.5. With GUUCCGUUGGCGUAAUGGUAACGCGUCUCCCACCUAAGGAGAAGACUGCGGGUUCGAGUCCCGUACGGACCG [U32A A70C], the yeast fitness was 0.741. On to GUUCCGUUGGCGUAAUGGUAACGCGUCUCCCACCUAAGGAGAAGACUGCGGGUUCGAGUCCCGGACGGAACG [U32A U64G], for which the yeast fitness was 0.751.
